Reference: article PMC3375358 (Journal of Medicinal Chemistry, 2012)

Key:
[1] = system: CREB-mediated gene transcription; assay: CREB reporter assay in HEK 293T cells; type: cell-based
Procedure, shortened: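 Inhibition of CREB-dependent reporter transcription by test compounds was measured in HEK 293T cells, with a top concentration of 50 μM. IC50 values are given as mean ± SD from at least two independent experiments. Where IC50 was not reached at the highest concentration, the value is recorded as >50.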

KIX-KID interaction = KIX-KID interaction (Homo sapiens, UniProt Q92793); assay: in vitro renilla luciferase complementation assay for KIX-KID interaction; type: biochemical
Procedure, shortened: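 KIX-KID binding was measured in vitro by renilla luciferase complementation, with test compounds up to 50 μM. IC50 values are given as mean ± SD from at least two independent experiments. The value is listed as >50 if IC50 was not reached at the top concentration.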

Sequence of KIX-KID interaction (Q92793 587-666 limits assumed): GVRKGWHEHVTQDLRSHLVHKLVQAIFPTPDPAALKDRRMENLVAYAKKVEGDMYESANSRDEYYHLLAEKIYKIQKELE

Row | SMILES | activity in cell-based CREB reporter assay (in words) [1] | activity in inhibiting KIX-KID interaction (in words) (KIX-KID interaction)
1 | Cn1nc(Nc2ccc(Cl)cc2)c2cc3ccccc3cc21 [Compound 6, N-(4-Chlorophenyl)-1-methyl-1H-benzo[f]indazol-3-amine] | inactive | 
2 | O=c1oc2cc3ccccc3cc2c(=O)n1-c1ccc(Cl)cc1 [Compound 2, 3-(4-Chlorophenyl)-2H-naphtho[2,3-e][1,3]oxazine-2,4-(3H)-dione] | low or no inhibitory activity | neither of these compounds showed any activity
3 | O=c1[nH]c2cc3ccccc3cc2c(=O)n1-c1ccc(Cl)cc1 [Compound 3, 3-(4-Chlorophenyl)-benzo[g]quinazoline-2,4-(1H,3H)-dione] | low or no inhibitory activity | neither of these compounds showed any activity
4 | Clc1ccc(Nc2noc3cc4ccccc4cc23)cc1 [Compound 4, N-(4-Chlorophenyl)-naphtho[2,3-d]isoxazol-3-amine] | very weak activity | inactive
